Reference: ChEMBL document CHEMBL3352439, “γ-Butyrolactone, cytochalasin, cyclic carbonate, eutypinic acid, and phenalenone derivatives from the soil fungus Aspergillus sp. PSU-RSPG185” (J Nat Prod, 2014)
The source made the active and inactive calls. The calls are words filed in the database; no cut-off is given here.

Assays:
KB = test: Cytotoxicity against human KB cells by colorimetric method; assay type: functional, cell-based
Outline: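 KB cells assayed by the method of O'Brien and coworkers; ellipticine as reference compound; IC50 derived.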

Plasmodium falciparum = test: Antimalarial activity against multidrug-resistant Plasmodium falciparum K1 assessed as [3H]-hypoxanthine incorporation 24 to 42 hrs by scintillation counting analysis; assay type: functional, organism-based
Outline: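 Microculture radioisotope technique against multidrug-resistant K1 parasites; dihydroartemisinin as reference drug.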

[1] = system: Mycobacterium tuberculosis; test: Antimicrobial activity against Mycobacterium tuberculosis H37Ra assessed as growth inhibition by green fluorescent protein-based fluorescent detection; assay type: functional, organism-based
Outline: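 Growth inhibition read by GFP-based fluorescence; isoniazid as reference drug; result reported as MIC.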

Vero = test: Cytotoxicity against african green monkey Vero cells by colorimetric method; assay type: cell-based; conditions: Chlorocebus sabaeus
Outline: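 Vero cells assayed by a colorimetric method; ellipticine as reference compound; IC50 derived.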

`COc1c(O)c2c3c(c(O)cc(C)c3c1O)C(=O)[C@](C)(C/C=C(\C)CC/C=C(\C)CC[C@@H](O)C(C)(C)O)C2=O` was tested, and the inhibition (KB) was “inactive”, the Activity (Plasmodium falciparum) was “inactive” and the Activity [1] was “inactive”.

In the case of `CC1=C[C@@H]2[C@H]3[C@H]([C@H](O)C(=O)[C@]24C(=O)N[C@@H](CC(C)C)[C@@H]4[C@@H]1C)[C@@H](O)CCC[C@]3(C)O`, the inhibition (KB) is reported as “inactive”, the Activity (Plasmodium falciparum) is reported as “inactive” and the Activity [1] is reported as “inactive”.

`C=C(C)C#Cc1cc(C(=O)O)ccc1O` was tested, and the inhibition (KB) was “inactive”, the Activity (Plasmodium falciparum) was “inactive” and the Activity [1] was “inactive”.

With `CO[C@@]1(C/C=C(\C)CC/C=C(\C)CC[C@@H](O)C(C)(C)O)C(=O)c2c(O)cc(C)c3c(O)c(C)c(O)c(c23)C1=O` the IC50 (KB) was 48.4 µM, the IC50 (Vero) was 34.2 µM and the Activity (Plasmodium falciparum) was “inactive”. The Activity [1] was “inactive”.
